Calls of active or inactive are those of the source. The calls are words filed in the database; no cut-off is given here.
Legend:
Progesterone receptor = biological target: T1, Progesterone receptor (Homo sapiens, UniProt P06401); test: Displacement of [3H]progesterone from human Progesterone receptor A; - = low efficacy or functional efficacy <20%
T1 sequence (P06401 whole entry): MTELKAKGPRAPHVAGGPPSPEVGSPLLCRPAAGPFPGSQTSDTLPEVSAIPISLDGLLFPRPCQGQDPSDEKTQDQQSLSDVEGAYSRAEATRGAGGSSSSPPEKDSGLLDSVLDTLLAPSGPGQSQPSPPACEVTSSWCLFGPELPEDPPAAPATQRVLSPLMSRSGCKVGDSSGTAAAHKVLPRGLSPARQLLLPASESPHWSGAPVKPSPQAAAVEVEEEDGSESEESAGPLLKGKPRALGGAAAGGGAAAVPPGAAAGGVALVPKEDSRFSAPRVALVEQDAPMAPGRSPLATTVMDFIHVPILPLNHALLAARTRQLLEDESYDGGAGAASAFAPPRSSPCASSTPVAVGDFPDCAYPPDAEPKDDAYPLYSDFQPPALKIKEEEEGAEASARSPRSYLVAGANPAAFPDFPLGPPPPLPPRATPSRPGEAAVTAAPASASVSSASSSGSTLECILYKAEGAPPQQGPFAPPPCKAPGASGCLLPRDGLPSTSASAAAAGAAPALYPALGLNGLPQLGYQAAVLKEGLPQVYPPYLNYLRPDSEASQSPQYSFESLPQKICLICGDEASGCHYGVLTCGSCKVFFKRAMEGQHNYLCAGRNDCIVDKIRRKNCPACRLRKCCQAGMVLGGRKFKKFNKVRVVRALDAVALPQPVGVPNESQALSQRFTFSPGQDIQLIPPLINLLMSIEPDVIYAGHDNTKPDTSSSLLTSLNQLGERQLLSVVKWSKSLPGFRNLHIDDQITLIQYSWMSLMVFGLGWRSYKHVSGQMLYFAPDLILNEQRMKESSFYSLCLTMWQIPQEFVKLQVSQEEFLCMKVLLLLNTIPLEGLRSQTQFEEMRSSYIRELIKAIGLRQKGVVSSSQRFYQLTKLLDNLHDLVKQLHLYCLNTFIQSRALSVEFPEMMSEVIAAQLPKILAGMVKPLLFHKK
How it was run: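 Human PR-A expressed from baculovirus in Sf21 cells, cytosol about 40 µg protein. Incubated with about 0.8 nM [3H]progesterone overnight at 4 °C in Tris/EDTA/glycerol/DTT/molybdate buffer, pH 7.6. Nonspecific binding taken with 1 µM unlabeled progesterone. Hydroxyapatite capture, scintillation counting. IC50 from Hill analysis, Ki from Cheng-Prusoff.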

Glucocorticoid receptor [1] = biological target: T2, Glucocorticoid receptor (Homo sapiens, UniProt P04150); test: Transcriptional repression in HepG2 cells expressing human glucocorticoid receptor; - = low efficacy or a functional efficacy <20%; type: cell-based
T2 sequence (P04150 whole entry): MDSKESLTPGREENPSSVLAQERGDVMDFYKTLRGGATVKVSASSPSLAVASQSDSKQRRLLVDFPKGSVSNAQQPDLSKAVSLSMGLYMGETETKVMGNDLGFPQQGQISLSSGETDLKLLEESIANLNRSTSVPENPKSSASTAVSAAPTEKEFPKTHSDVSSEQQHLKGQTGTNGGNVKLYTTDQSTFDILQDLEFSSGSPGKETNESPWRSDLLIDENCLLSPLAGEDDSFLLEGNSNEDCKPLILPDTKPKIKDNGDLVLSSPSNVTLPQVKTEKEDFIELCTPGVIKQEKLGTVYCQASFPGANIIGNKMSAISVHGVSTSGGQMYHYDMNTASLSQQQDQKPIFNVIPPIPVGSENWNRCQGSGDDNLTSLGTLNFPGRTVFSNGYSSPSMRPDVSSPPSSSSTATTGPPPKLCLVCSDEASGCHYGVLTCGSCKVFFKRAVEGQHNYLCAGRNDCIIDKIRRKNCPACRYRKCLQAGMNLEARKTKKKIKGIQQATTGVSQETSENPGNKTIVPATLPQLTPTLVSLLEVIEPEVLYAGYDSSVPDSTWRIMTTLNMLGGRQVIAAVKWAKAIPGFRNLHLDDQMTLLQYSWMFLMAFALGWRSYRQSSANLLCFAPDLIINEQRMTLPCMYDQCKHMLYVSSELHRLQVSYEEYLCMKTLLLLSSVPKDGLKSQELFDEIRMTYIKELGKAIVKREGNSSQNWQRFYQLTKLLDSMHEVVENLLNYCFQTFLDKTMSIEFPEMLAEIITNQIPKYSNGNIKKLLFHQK
How it was run: (§1)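 Cotransfection in HepG2 cells with a luciferase reporter under an E-selectin promoter carrying one NFκB and one AP-1 site. Readout is repression of transcription. Seven-point half-log concentration-response curves. EC50 taken at half-maximal response. Efficacy expressed as % of the dexamethasone maximum. Mean of two experiments in triplicate, single run, or ≥3 experiments.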

Glucocorticoid receptor [2] = biological target: T2, Glucocorticoid receptor; test: Binding affinity towards human glucocorticoid receptor (GR) was determined using [3H]dexamethasone as radioligand in […] cells; type: cell-based
[3] = biological target: T3, Glucocorticoid receptor (Homo sapiens) (UniProt P04150); test: Transcriptional activation in CV-1 cells expressing human glucocorticoid receptor compared to Dexamethasone; - = low efficacy or a functional efficacy <20%; type: cell-based
T3 sequence (whole entry): T2 sequence (P04150 whole entry)
How it was run: (§2)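 GRE activation co-transfection in CV-1 cells: hGR receptor plasmid plus a luciferase reporter driven by part of the MMTV promoter (four GRE sites, no known AP-1 or NFκB affinity). Full seven-point, half-log concentration-response curves run in triplicate. EC50 is the concentration at half-maximal response; efficacy is given as % of the dexamethasone maximal response.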

Glucocorticoid receptor [4] = biological target: T2, Glucocorticoid receptor; test: Transcriptional activation in CV-1 cells expressing human glucocorticoid receptor; - = low efficacy or a functional efficacy <20%; type: cell-based
How it was run: (§3)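 Cotransfection of an hGR receptor plasmid with a luciferase reporter driven by the MMTV promoter (four GREs) in CV-1 cells. Seven-point half-log concentration-response curves. EC50 taken as half-maximal response. Efficacy expressed as % of the dexamethasone maximum. Mean of two experiments in triplicate, single triplicate run, or ≥3 experiments in triplicate.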

[5] = biological target: T3, Glucocorticoid receptor (Homo sapiens); test: Transcriptional repression in HepG2 cells expressing human glucocorticoid receptor compared to Dexamethasone; - = low efficacy or a functional efficacy <20%; type: cell-based
How it was run: (§4)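 Repression co-transfection in HepG2 cells: luciferase reporter under an E-selectin promoter carrying one NFκB and one AP-1 binding site. Full seven-point, half-log concentration-response curves run in triplicate. EC50 is the concentration at half-maximal response; maximal efficacy is given as % of the dexamethasone maximal response.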

Glucocorticoid receptor [6] = biological target: T2, Glucocorticoid receptor; test: Transcriptional repression in HepG2 cells expressing human glucocorticoid receptor; type: functional, cell-based
[7] = biological target: T3, Glucocorticoid receptor (Homo sapiens); test: Transcriptional activation in CV-1 cells expressing human glucocorticoid receptor compared to Dexamethasone; type: functional, cell-based; how it was run: as §2
Glucocorticoid receptor [8] = biological target: T2, Glucocorticoid receptor; test: Transcriptional activation in CV-1 cells expressing human glucocorticoid receptor; - = low efficacy or a functional efficacy <5%; type: cell-based; how it was run: as §3
[9] = biological target: T3, Glucocorticoid receptor (Homo sapiens); test: Transcriptional activation in CV-1 cells expressing human glucocorticoid receptor compared to Dexamethasone; - = low efficacy or a functional efficacy <5%; type: cell-based; how it was run: as §2
Glucocorticoid receptor [10] = biological target: T2, Glucocorticoid receptor; test: Transcriptional repression in HepG2 cells expressing human glucocorticoid receptor; - = low efficacy or a functional efficacy <5%; type: cell-based; how it was run: as §1
[11] = biological target: T3, Glucocorticoid receptor (Homo sapiens); test: Transcriptional repression in HepG2 cells expressing human glucocorticoid receptor compared to Dexamethasone; - = low efficacy or a functional efficacy <5%; type: cell-based; how it was run: as §4

SMILES | EC50 (Glucocorticoid receptor [1]) | Ki (Glucocorticoid receptor [2]) | EC50 (Glucocorticoid receptor [4]) | Efficacy [7] | EC50 (Glucocorticoid receptor [8]) | further results
C=CCC1Oc2ccc(OCC)c(OC)c2-c2ccc3c(c21)C(C)=CC(C)(C)N3 (configuration not stated) | Not Active | – | – | – | – | Ki (Progesterone receptor): Not Active
C=CCC1Oc2cccc(OCC3CC3)c2-c2ccc3c(c21)C(C)=CC(C)(C)N3 (configuration not stated) | Not Active | 2100 nM | Not Active | – | – | Efficacy [3]: inactive; Efficacy [5]: inactive
C=CCC1Oc2cccc(COC)c2-c2ccc3c(c21)C(C)=CC(C)(C)N3 (configuration not stated) | – | – | – | 5% | Not Active | EC50 (Glucocorticoid receptor [6]): 305 nM
C=CCOc1cccc2c1-c1ccc3c(c1C(CC=C)O2)C(C)=CC(C)(C)N3 (configuration not stated) | Not Active | 88 nM | Not Active | 0% | – | –
C=CCC1Oc2cccc(OCC)c2-c2ccc3c(c21)C(C)=CC(C)(C)N3 (configuration not stated) | Not Active | 65 nM | Not Active | 0% | – | –
C=CCC1Oc2cccc(C(=O)OC)c2-c2ccc3c(c21)C(C)=CC(C)(C)N3 (configuration not stated) | – | 400 nM | – | – | Not Active | Efficacy [9]: inactive; EC50 (Glucocorticoid receptor [10]): Not Active; Efficacy [11]: inactive
C=CCC1Oc2cccc(CN)c2-c2ccc3c(c21)C(C)=CC(C)(C)N3 (configuration not stated) | – | 140 nM | – | 7% | Not Active | EC50 (Glucocorticoid receptor [6]): 467 nM
C=CCC1Oc2cccc(OCc3ccccc3)c2-c2ccc3c(c21)C(C)=CC(C)(C)N3 (configuration not stated) | Not Active | 6000 nM | Not Active | – | – | Efficacy [3]: inactive; Efficacy [5]: inactive
